Columns and labels:
[1] = Cytotoxicity against bovine chondrocytes at 1 mM after 96 hrs by MTT cell viability assay; assay type: cell-based, Bos taurus; details: cattle, 1000 µM
Method in brief: (§1)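 Chondrocytes isolated from mature bovine (>18 months) metacarpophalangeal cartilage by 1 h 0.1% pronase then overnight 0.04% collagenase digestion at 37 °C. Cultured 96 h in serum-free DMEM with gentamicin and 1% HEPES, with or without compound (10-0.1 mM). MTT at final 1 mg/mL for 3 h; formazan dissolved in DMSO and OD read. Viability given as % of untreated cells; n experiments from different cows, in triplicate.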

[2] = Chondroprotective activity in bovine articular cartilage explant cultures assessed as reduction in IL1-induced glycosaminoglycan release at 10 mM after 96 hrs; assay type: functional, Bos taurus
Method in brief: (§2)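 Full-depth articular cartilage explants (50-100 mg) from mature bovine metacarpophalangeal joints; equilibrated 48 h in DMEM with 10% FCS, gentamicin, 1% HEPES, then washed in serum-free medium. Cultured in triplicate in serum-free DMEM with or without compound (10-0.1 mM); 10 ng/mL recombinant human IL-1 added to half the wells. After 96 h, media sulfated GAG measured by DMMB dye binding (A525) against shark chondroitin sulfate C standard.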

[3] = Chondroprotective activity in bovine articular cartilage explant cultures assessed as reduction in IL1-induced glycosaminoglycan release at 0.1 mM after 96 hrs relative to control; assay type: functional, Bos taurus; set-up: scale not given: the % may be the effect or the level left; method in brief: as §2
[4] = Cytotoxicity against bovine chondrocytes at 10 mM after 96 hrs by MTT cell viability assay; assay type: cell-based, Bos taurus; details: cattle, 10000 µM; method in brief: as §1
[5] = Chondroprotective activity in bovine articular cartilage explant cultures assessed as reduction in IL1-induced glycosaminoglycan release at 1 mM after 96 hrs; assay type: functional, Bos taurus; method in brief: as §2
[6] = Chondroprotective activity in bovine articular cartilage explant cultures assessed as reduction in IL1-induced glycosaminoglycan release at 0.1 mM after 96 hrs; assay type: functional, Bos taurus; method in brief: as §2
[7] = Cytotoxicity against bovine chondrocytes at 0.1 mM after 96 hrs by MTT cell viability assay; assay type: cell-based, Bos taurus; details: cattle, 100 µM; method in brief: as §1
[8] = Chondroprotective activity in bovine articular cartilage explant cultures assessed as reduction in IL1-induced glycosaminoglycan release at 10 mM after 96 hrs relative to control; assay type: functional, Bos taurus; set-up: scale not given: the % may be the effect or the level left; method in brief: as §2
[9] = Chondroprotective activity in bovine articular cartilage explant cultures assessed as reduction in IL1-induced glycosaminoglycan release at 1 mM after 96 hrs relative to control; assay type: functional, Bos taurus; set-up: scale not given: the % may be the effect or the level left; method in brief: as §2

Compound | Activity [1] | fold change (FC) [2] | Activity [3] | Activity [4] | fold change (FC) [5] | fold change (FC) [6] | Activity [7] | Activity [8] | Activity [9]
CC[C@H](C)[C@H](NP(=O)(OC[C@H]1OC(O)[C@H](NC(C)=O)[C@@H](O)[C@@H]1O)Oc1ccc(OC)cc1)C(=O)OCc1ccccc1 (some centres not stated) | 118% | 0.5 | 5.2% | 56% | 1.2 | 3.9 | 110% | 74.6% | 70.8%
COc1ccc(OP(=O)(N[C@H](C(=O)OC2CCCCC2)C(C)C)OC[C@H]2OC(O)[C@H](NC(C)=O)[C@@H](O)[C@@H]2O)cc1 (some centres not stated) | 30% |  | -6.3% |  |  | 4.8 | 92% |  | 
COc1ccc(OP(=O)(N[C@@H](CCSC)C(=O)OCc2ccccc2)OC[C@H]2OC(O)[C@H](NC(C)=O)[C@@H](O)[C@@H]2O)cc1 (some centres not stated) | 49% |  | 18% |  | 1.6 | 3.8 | 103% |  | 62.2%
CCOC(=O)CNP(=O)(OC[C@H]1OC(O)[C@H](NC(C)=O)[C@@H](O)[C@@H]1O)Oc1ccc(OC)cc1 (some centres not stated) | 37% |  | -19.3% |  |  | 3.6 | 78% |  | 
CCOC(=O)CN(C)P(=O)(OC[C@H]1OC(O)[C@H](NC(C)=O)[C@@H](O)[C@@H]1O)Oc1ccc(OC)cc1 (some centres not stated) | 100% |  | -16.3% |  |  | 5.4 | 100% |  | 
COc1ccc(OP(=O)(N[C@H](C)C(=O)OCc2ccccc2)OC[C@H]2OC(O)[C@H](NC(C)=O)[C@@H](O)[C@@H]2O)cc1 (some centres not stated) | 66% |  | 24.3% |  | 2.8 | 3.4 | 96% |  | 31%
CC(=O)N[C@@H]1[C@@H](O)[C@H](O)[C@@H](CO)O[C@H]1O [N-ACETYLGLUCOSAMINE] | 70% | 2.9 | 5.4% | 61% | 4.5 | 4.3 | 107% | 9.3% | -1%
CCOC(=O)[C@H](C)NP(=O)(OC[C@H]1OC(O)[C@H](NC(C)=O)[C@@H](O)[C@@H]1O)Oc1ccc(OC)cc1 (some centres not stated) | 76% |  | -1.9% |  |  | 4.4 | 89% |  | 
CCOC(=O)[C@@H](NP(=O)(OC[C@H]1OC(O)[C@H](NC(C)=O)[C@@H](O)[C@@H]1O)Oc1ccc(OC)cc1)C(C)C (some centres not stated) |  |  | -21.1% |  |  | 4.4 | 94% |  | 
COc1ccc(OP(=O)(N[C@@H](Cc2ccccc2)C(=O)OCc2ccccc2)OC[C@H]2OC(O)[C@H](NC(C)=O)[C@@H](O)[C@@H]2O)cc1 (some centres not stated) |  | 2.1 |  | 49% |  |  |  | 2.3% | 
COc1ccc(OP(=O)(NC(C)(C)C(=O)OCc2ccccc2)OC[C@H]2OC(O)[C@H](NC(C)=O)[C@@H](O)[C@@H]2O)cc1 (some centres not stated) | 95% |  | -2.2% |  | 4.2 | 3.4 | 99% |  | -0.3%
COc1ccc(OP(=O)(N[C@@H](CC(C)C)C(=O)OCc2ccccc2)OC[C@H]2OC(O)[C@H](NC(C)=O)[C@@H](O)[C@@H]2O)cc1 (some centres not stated) | 20% | 0.9 | 12.2% | 39% | 2.6 | 4.1 | 87% | 64% | 44.7%
CCCCOC(=O)[C@@H]1CCCN1P(=O)(OC[C@H]1OC(O)[C@H](NC(C)=O)[C@@H](O)[C@@H]1O)Oc1ccc(OC)cc1 (some centres not stated) |  |  | -17.5% |  |  | 4.1 | 98% |  | 
COc1ccc(OP(=O)(N[C@@H](C)C(=O)OCc2ccccc2)OC[C@H]2OC(O)[C@H](NC(C)=O)[C@@H](O)[C@@H]2O)cc1 (some centres not stated) | 81% | 2 | -2.2% | 85% | 4.2 | 4.6 | 104% | 24.2% | 5.6%
COC(=O)[C@H](C)NP(=O)(OC[C@H]1OC(O)[C@H](NC(C)=O)[C@@H](O)[C@@H]1O)Oc1ccc(OC)cc1 (some centres not stated) | 37% |  | 15.8% |  |  | 3.9 | 97% |  | 
COc1ccc(OP(=O)(OC[C@H]2OC(O)[C@H](NC(C)=O)[C@@H](O)[C@@H]2O)N2CCC[C@H]2C(=O)OCc2ccccc2)cc1 (some centres not stated) | 85% | 0.8 | -21.9% | 63% | 4.1 | 4 | 78% | 65.6% | 2.2%
COc1ccc(OP(=O)(NCC(=O)OCc2ccccc2)OC[C@H]2OC(O)[C@H](NC(C)=O)[C@@H](O)[C@@H]2O)cc1 (some centres not stated) | 100% |  | -12.2% |  | 1.2 | 4.2 | 99% |  | 73.6%
COc1ccc(OP(=O)(N[C@H](C(=O)OCc2ccccc2)C(C)C)OC[C@H]2OC(O)[C@H](NC(C)=O)[C@@H](O)[C@@H]2O)cc1 (some centres not stated) | 100% | 0.5 | 2.5% | 40% | 0.9 | 4 | 104% | 85.3% | 77.6%
COc1ccc(OP(=O)(N[C@H](C(=O)OC(C)C)C(C)C)OC[C@H]2OC(O)[C@H](NC(C)=O)[C@@H](O)[C@@H]2O)cc1 (some centres not stated) | 56% |  | 14% |  | 3.6 | 3.2 | 93% |  | 12.1%
N[C@H]1C(O)O[C@H](CO)[C@@H](O)[C@@H]1O (some centres not stated) [GLUCOSAMINE] | 88% | 2 | 0.8% | 56% | 4.7 | 5.1 | 106% | 19% | 3.4%

From ChEMBL document CHEMBL1140054, “Phosphate prodrugs derived from N-acetylglucosamine have enhanced chondroprotective activity in explant cultures and represent a new lead in antiosteoarthritis drug discovery” (J Med Chem, 2008)
